# KSHV LANA nucl = LANA-nucleosome interaction inhibition | FITC-LANA1-23 / chicken nucleosome fluorescence polarization; active compounds read low | z-score (no concentration beside the values) | 0.3% of 51,000 active;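 active means both repeat wells score below -2 in polarization z-score versus plate sample wells, excluding overly bright wells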
#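 Material: Purified chicken nucleosomes with FITC-labelled LANA N-terminal peptide (1-23) | Reagent: 50 nM FITC-LANA1-23 probe | Medium: TEN-BT buffer, pH 7.5 | Times: 10–45 min incubation at room temperature | Detection: Fluorescence polarization | Replication: Duplicates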
# Ab BasE inh = blocks the Acinetobacter baumannii siderophore enzyme BasE; purified BasE, fluorescence polarization binding displacement; inhibition, % (concentration not given with the values); 0.1% of 84,000 active; AID 485350; in the data active means inhibition above about 25%, passing the limit was not always enough;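 further: 0% = negative plate control signal and 100% = positive plate control signal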
# Starred values were filed as active, the others as inactive; nt = no result shown; ! = a repeat was not active. The sample as a whole holds a higher share of hits than the screen did.
SMILES,KSHV LANA nucl,Ab BasE inh
CC(C)(C)OC(=O)N1CC=C2C(C1)C(c1cccc(F)c1)C(C#N)=C(N)C2(C#N)C#N (centres undefined),1.8,-12.4
CN(c1ccnc(C(=O)NC2CCCC2)c1)S(=O)(=O)c1ccccc1,-1.41,-1.2
CCOC(=O)N1CCN(C(=O)CC2c3ccccc3Oc3ccccc32)CC1,-1.05,1.2
CC(C)C(NS(=O)(=O)c1ccc2c(c1)OCCO2)C(=O)OCc1cn2cc(Cl)ccc2n1 (centres undefined),nt,-1.2
COc1ccc(-c2csc(/C(C#N)=C(\O)CSc3nnc(-c4ccccc4F)n3C3CC3)n2)cc1OC,nt,-2.0
NS(=O)(=O)c1ccc(N2CCOCC2)c(C(=O)O)c1,nt,1.1
O=C(Oc1ccc(-c2nnco2)cc1)C1CC(=O)N(c2ccc3c(c2)OCCO3)C1 (centres undefined),nt,-0.7
NC(=O)c1ccsc1NC(=O)COC(=O)c1ccccc1,nt,39.7*
O=C(N/N=C1\CCS(=O)(=O)c2ccc(F)cc21)c1ccc(O)cc1,nt,55.1*
Cc1ccc(N2C(=O)c3cccc4c(N5CCN(C)CC5)ccc(c34)C2=O)c2cccnc12,-2.79*,26.6*
CCOC(=O)N1CCN(S(=O)(=O)N2CCCC(C(=O)NCCC(C)C)C2)CC1 (centres undefined),-0.252,1.0
COc1cc(/C=N/NC(=O)c2cc(C3CC3)[nH]n2)ccc1O,0.328,49.2*
O=C1c2ccccc2-c2n[nH]c3cccc1c23,-1.98*!,8.7
CN(Cc1ccco1)C1CCCCC1NS(=O)(=O)c1ccc(Cl)cc1 (centres undefined),-0.978,-0.5
CCc1cc(=O)oc2c(OC(C)=O)c(OC(C)=O)ccc12,-0.357,1.2
C1CCCN(c2nc3nonc3nc2N2CCCCCC2)CC1,-0.202,0.0
O=c1c(-c2ccc(Oc3ccccc3)cc2)[n+]([O-])c2ccccc2n1O,0.258,0.4
N#CCCSc1ccc(F)cc1,nt,4.1
NS(=O)(=O)c1ccc(CNC2=NCCCCC2)cc1,nt,1.0
COc1ccc(-c2cc(-c3ccco3)nn2-c2nc(-c3ccc(Cl)cc3)cs2)cc1,nt,-1.3
CNS(=O)(=O)c1cc(C)ccc1OC,-0.494,-0.4
CCNC(=S)N1CCN(S(=O)(=O)c2ccc(C)cc2)CC1,nt,-2.8
N#CC1=C(N)C(C#N)(C#N)C(c2ccco2)C2CN(Cc3ccccc3)CC=C12 (centres undefined),-5.42*,27.9
COCCn1c(SCC(=O)NCc2ccc3c(c2)OCO3)nnc1-c1c[nH]c2ccccc12,-2.16*,0.5
NC(=O)CC12CC3CC(C1)CC(CC(N)=O)(C3)C2,1.34,56.6*
SMILES,KSHV LANA nucl,Ab BasE inh
NC(=O)Cn1c2[n+](c3ccccc31)CC(O)CS2 (centres undefined),-2.37*,0.5
O=C1C2C(C(=O)N1/N=C/c1cccc(I)c1)C1C=CC2C12CC2 (centres undefined),nt,3.9
O=C(Cc1ccccc1)Nn1cnc2c(cnn2-c2ccccc2)c1=O,-0.797,-1.3
CC(C)N1CC=C2C(C1)C(c1ccccc1Cl)C(C#N)=C(N)C2(C#N)C#N (centres undefined),-2.35*,25.7*
O=C(CN1CCN(C2c3ccccc3-c3ccccc32)CC1)c1ccc2c(c1)OCO2,0.0085,0.8
CN(C)S(=O)(=O)c1cccc(C(=O)OCc2cc(=O)n3ccsc3n2)c1,nt,3.0
CCCn1c(SCC(=O)Nc2ccccc2C(F)(F)F)nnc1-c1ccoc1C,-1.04,-2.2
N#C/C(=C\c1ccco1)C(N)=S,nt,-1.8
Cc1ccc(S(=O)(=O)NCCN2CCN(Cc3ccc(Br)s3)CC2)cc1,nt,2.0
Nc1ccc2nc(SCCOc3ccccc3)sc2c1,-0.081,-1.0
COC(=O)C1=CNC=C(C(=O)OC)C1c1ccccc1C,-0.573,28.5*
CCOC(=O)C1=C(N)Oc2cc(C)oc(=O)c2C1c1ccccc1F (centres undefined),-0.569,27.7*
CCCCSC1=C(C#N)C(=O)NC(CO)S1 (centres undefined),-0.748,0.2
Cc1cc(C)cc(Oc2coc3cc(OCC(=O)NCc4ccccc4)ccc3c2=O)c1,nt,-4.5
CC1=CC(C)=NC2Nc3c(C)cc(C)cc3C(=N)C12 (centres undefined),-2.24*,5.1
CCCCNc1nc2ccccc2n1CC(N)=O,nt,-1.2
COCCNC(=O)c1cc(Br)c(C)c(C)c1C,-2.43*,1.9
CCOC(=O)c1cccc(NC(=O)Cc2noc3ccccc23)c1,-0.131,0.3
CSc1scc2c1C(=O)CC(C)(C)C2,nt,-0.9
CCCOc1ccc(C2C3CN(CC)CC=C3C(C#N)=C(N)C2(C#N)C#N)cc1OC (centres undefined),-1.63,1.9
COCCNC(=O)c1cc(Br)cs1,0.078,2.0
O=C1c2ccccc2C(=O)N1Cc1cc(=O)n2ccsc2n1,nt,1.9
Cc1cccc2[nH]ncc12,0.321,24.7*
Cc1ccc(NC(=O)/C(C#N)=N/Nc2ccc(C(=O)O)cc2)c(C)c1,nt,3.9
CCOC(=O)c1c(NC(=O)Cn2nnc3sc4c(c3c2=O)CCC(C)C4)sc2c1CCCC2 (centres undefined),nt,1.1
SMILES,KSHV LANA nucl,Ab BasE inh
C/C(=C\C(=O)c1cccnc1)Nc1ccccc1O,0.054,29.6*
O=c1cc(CN2CCCc3ccccc32)nc2sccn12,-7.88*,12.2
CCc1nn(C)c2c(=O)c(=O)c2n(C)[nH]1,nt,12.5
Nc1ccc(N2CCOCC2)c(N)c1,2.52,36.8*
CC(NC(=O)OC1CCCC1)(C(F)(F)F)C(F)(F)F,0.495,3.2
CCNCc1cccs1,nt,-1.6
O=C(O)C1Nc2c(I)cccc2C2C=CCC12 (centres undefined),1.32,46.6*
Cc1cc2c(c(=O)[nH]1)C(c1ccncc1)C(C#N)=C(N)O2 (centres undefined),-0.88,-0.1
CN(C)c1ccc(/C=C/C=C2C(=O)c3ccccc3C2=O)cc1,nt,3.6
Cc1ccc(C2CC(=O)N(C)c3c2c(C)nn3-c2nc3ccccc3s2)cc1 (centres undefined),0.73,3.3
CN1CCN(NC(NC(=O)c2cccnc2)(C(F)(F)F)C(F)(F)F)CC1,-0.648,3.2
CCOC(=O)C1=C(Nc2ccc(OC)cc2)OCC1=O,-2.13*,4.4
CCC(=O)n1nc(NCc2ccc(F)cc2)nc1NCc1ccc(F)cc1,0.0205,-0.7
Cn1c(N)nc(N)c(N)c1=O,nt,24.8
O=C1N/C(=N/N=C\c2[nH]ncc2Br)SC1c1ccccc1 (centres undefined),0.817,26.8*
O=C(CC1SC(=O)NC1=O)Nc1ccccc1NC(=O)CC1SC(=O)NC1=O (centres undefined),0.0525,1.3
N#C/C(=C\c1ccc(-c2ccccc2)o1)c1ccccc1,2.33,-33.7
CCCN1CC=C2C(C#N)=C(N)C(C#N)(C#N)C(c3cccc(OC)c3)C2C1 (centres undefined),-0.458,11.4
CCN(CC(=O)Nc1ccc(C#N)cc1)C1CCCCC1,nt,1.6
COc1ccc(-c2nc(SC(C)C(=O)O)c3c(=O)n(C)c(=O)n(C)c3n2)cc1 (centres undefined),-1.63,-1.7
COc1cccc2c1C(=O)c1c(O)c3c(c(O)c1C2=O)C[C@@](O)(C(C)=O)C[C@@H]3OC1CC(N)C(O)C(C)O1 (some centres undefined),-6.03*,15.4
CCCCCCSc1s[nH]c(=O)c1C#N,-1.16,84.8*
COc1ccc(-c2csc(-n3[nH]c(C)c(C(c4ccc(Cl)cc4)C(C#N)C(N)=O)c3=O)n2)cc1 (centres undefined),-0.008,34.9*
O=c1c(O)c(-c2ccc(O)c(O)c2)oc2cc(O)cc(O)c12,0.825,28.6*!
